The term MIC denotes the smallest concentration in the dilution series that meets the test's criterion for growth inhibition. High values mean a need for much substance, low ones inhibition by little substance.

Holding throughout (format): functional
Assay [1] concerns Mycolicibacterium smegmatis. Put plainly: Antibacterial activity against Mycobacterium smegmatis SZ558 after 24 generation times. Put shortly: (§1)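 M. smegmatis SMR5 strains with one rRNA operon on a plasmid integrated at attB, grown in LB + 0.05% Tween 80 at 37°C to visible growth, diluted to OD600 0.02, and mixed 1:1 with 2-fold antibiotic dilutions. Tested ranges were linezolid 0.125–64 μg/ml and chloramphenicol, clindamycin, valnemulin 1–512 μg/ml. Incubation ran 37°C for 24 generation times of each strain. MIC was the lowest concentration with complete visual inhibition. Parent/wild-type controls were on each plate.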

Assay [2] concerns Mycolicibacterium smegmatis. Put plainly: Antibacterial activity against wild type Mycobacterium smegmatis after 24 generation times. The procedure, abridged: as §1
Assay [3] concerns Mycolicibacterium smegmatis. Put plainly: Antibacterial activity against Mycobacterium smegmatis harboring 23S rRNA A2058G mutant after 24 generation times. Put shortly:
as §1

Assay [4] has as its system Mycolicibacterium smegmatis. Put plainly: Antibacterial activity against Mycobacterium smegmatis harboring 23S rRNA G2032C mutant after 24 generation times. The procedure, abridged:
as §1

Assay [5] has as its system Mycolicibacterium smegmatis. Put plainly: Antibacterial activity against Mycobacterium smegmatis harboring 23S rRNA A2453U mutant after 24 generation times. Put shortly: as §1
In assay [6] the test system is Mycolicibacterium smegmatis. Put plainly: Antibacterial activity against Mycobacterium smegmatis harboring 23S rRNA C2499U mutant after 24 generation times. The procedure, abridged:
as §1

The test system of assay [7] is Mycolicibacterium smegmatis. Put plainly: Antibacterial activity against Mycobacterium smegmatis harboring 23S rRNA A2503G mutant after 24 generation times. Put shortly: as §1
Assay [8] relates to Mycolicibacterium smegmatis. Put plainly: Antibacterial activity against Mycobacterium smegmatis harboring 23S rRNA G2505A mutant after 24 generation times. The procedure, abridged:
as §1

In assay [9] the test system is Mycolicibacterium smegmatis. Put plainly: Antibacterial activity against Mycobacterium smegmatis harboring 23S rRNA C2571G mutant after 24 generation times. Put shortly: as §1
The subject of assay [10] is Mycolicibacterium smegmatis. Put plainly: Antibacterial activity against Mycobacterium smegmatis harboring 23S rRNA G2576U mutant after 24 generation times. Put shortly:
as §1

Assay [11] deals with Mycolicibacterium smegmatis. Put plainly: Antibacterial activity against Mycobacterium smegmatis harboring 23S rRNA C2612A mutant after 24 generation times. Put shortly: as §1
The test system of assay [12] is Mycolicibacterium smegmatis. Put plainly: Antibacterial activity against Mycobacterium smegmatis harboring 23S rRNA C2499A2 mutant after 24 generation times. The procedure, abridged:
as §1

The test system of assay [13] is Mycolicibacterium smegmatis. Put plainly: Antibacterial activity against Mycobacterium smegmatis harboring 23S rRNA G2032A, C2499A mutant after 24 generation times. Put shortly: as §1
The subject of assay [14] is Mycolicibacterium smegmatis. Put plainly: Antibacterial activity against Mycobacterium smegmatis harboring 23S rRNA G2032A mutant after 24 generation times. Put shortly: as §1
Assay [15] deals with Mycolicibacterium smegmatis. Put plainly: Antibacterial activity against Mycobacterium smegmatis harboring 23S rRNA G2032A, U2504G mutant after 24 generation times. The procedure, abridged: as §1
Assay [16] has as its system Mycolicibacterium smegmatis. Put plainly: Antibacterial activity against Mycobacterium smegmatis harboring 23S rRNA U2504G mutant after 24 generation times. The procedure, abridged:
as §1

Assay [17] concerns Mycolicibacterium smegmatis. Put plainly: Antibacterial activity against Mycobacterium smegmatis harboring 23S rRNA C2055A, U2504G mutant after 24 generation times. Put shortly: as §1
In assay [18] the test system is Mycolicibacterium smegmatis. Put plainly: Antibacterial activity against Mycobacterium smegmatis harboring 23S rRNA C2055A mutant after 24 generation times. The procedure, abridged: as §1
The subject of assay [19] is Mycolicibacterium smegmatis. Put plainly: Antibacterial activity against Mycobacterium smegmatis harboring 23S rRNA C2055A, A2572U mutant after 24 generation times. Put shortly:
as §1

Assay [20] has as its system Mycolicibacterium smegmatis. Put plainly: Antibacterial activity against Mycobacterium smegmatis harboring 23S rRNA A2572U1 mutant after 24 generation times. Put shortly: as §1

Structures are written as SMILES. In brackets after ≈: the same amount, converted by molar mass.

`O=C(N[C@H](CO)[C@H](O)c1ccc([N+](=O)[O-])cc1)C(Cl)Cl` [CHLORAMPHENICOL]: the minimum inhibitory concentration (MIC) in assay [1], in assay [2], in assay [3], in assay [4], in [5] and in assay [6] was 32 µg/mL (≈ 99 µM) throughout. In addition, the minimum inhibitory concentration (MIC) was 128 µg/mL (≈ 396 µM) in assay [7]; 128 µg/mL (≈ 396 µM) in assay [8]; 32 µg/mL (≈ 99 µM) in assay [9]; 256 µg/mL (≈ 792 µM) in assay [10]; 64 µg/mL (≈ 198 µM) in assay [11]; 32 µg/mL (≈ 99 µM) in assay [12]. The MIC was found to be 64 µg/mL (≈ 198 µM) in [13]; 32 µg/mL (≈ 99 µM) in assay [14]; 256 µg/mL (≈ 792 µM) in assay [15]; 512 µg/mL (≈ 1580 µM) in assay [16]; 128 µg/mL (≈ 396 µM) in [17]; 32 µg/mL (≈ 99 µM) in assay [18]. In addition, the values for the minimal inhibitory concentration (MIC) in [19] and in assay [20] were 64 µg/mL (≈ 198 µM) and 8 µg/mL (≈ 24.8 µM), respectively.

On to `CCC[C@@H]1C[C@@H](C(=O)N[C@@H]([C@H]2O[C@H](SC)[C@H](O)[C@@H](O)[C@H]2O)[C@H](C)Cl)N(C)C1` [CLINDAMYCIN], for which the minimum inhibitory concentration (MIC) in [1] is 16 µg/mL (≈ 37.6 µM); in assay [2], 16 µg/mL (≈ 37.6 µM); in [3], more than 1030 µg/mL; in [4], 128 µg/mL (≈ 301 µM); in assay [5] it was 32 µg/mL (≈ 75.3 µM); in assay [6] it was 16 µg/mL (≈ 37.6 µM). The MIC in [7] was 8 µg/mL (≈ 18.8 µM); in assay [8] it was 16 µg/mL (≈ 37.6 µM); in assay [9], 16 µg/mL (≈ 37.6 µM); in [10], 64 µg/mL (≈ 151 µM); in assay [11] it was 16 µg/mL (≈ 37.6 µM); in assay [12], 16 µg/mL (≈ 37.6 µM). Moreover, the MIC in assay [13] turned out to be 16 µg/mL (≈ 37.6 µM); in assay [14], 32 µg/mL (≈ 75.3 µM); in assay [15] it was 16 µg/mL (≈ 37.6 µM); in assay [16], 16 µg/mL (≈ 37.6 µM); in assay [17], 16 µg/mL (≈ 37.6 µM); in assay [18], 32 µg/mL (≈ 75.3 µM). In addition, the figures for the minimum inhibitory concentration (MIC) in assay [19] and in assay [20] were 512 µg/mL (≈ 1200 µM) and 16 µg/mL (≈ 37.6 µM), respectively.

With `CC(=O)NC[C@H]1CN(c2ccc(N3CCOCC3)c(F)c2)C(=O)O1` [LINEZOLID], the MIC in assay [1] was 2 µg/mL (≈ 5.93 µM); in assay [2] it was 2 µg/mL (≈ 5.93 µM); in [3], 2 µg/mL (≈ 5.93 µM); in [4] it was 4 µg/mL (≈ 11.9 µM); in assay [5], 4 µg/mL (≈ 11.9 µM); in assay [6] it was 2 µg/mL (≈ 5.93 µM). Besides, the MIC is 8 µg/mL (≈ 23.7 µM) in assay [7]; 16 µg/mL (≈ 47.4 µM) in assay [8]; 4 µg/mL (≈ 11.9 µM) in [9]; 64 µg/mL (≈ 190 µM) in assay [10]; 4 µg/mL (≈ 11.9 µM) in assay [11]; 2 µg/mL (≈ 5.93 µM) in [12]. In addition, the minimum inhibitory concentration (MIC) was 8 µg/mL (≈ 23.7 µM) in [13]; 2 µg/mL (≈ 5.93 µM) in assay [14]; 64 µg/mL (≈ 190 µM) in [15]; 8 µg/mL (≈ 23.7 µM) in assay [16]; 32 µg/mL (≈ 94.9 µM) in assay [17]; 0.5 µg/mL (≈ 1.48 µM) in [18]. The minimal inhibitory concentration (MIC) in [19] is 64 µg/mL (≈ 190 µM); in [20], 4 µg/mL (≈ 11.9 µM).

On to `C=C[C@]1(C)C[C@@H](OC(=O)CSC(C)(C)CNC(=O)[C@H](N)C(C)C)[C@]2(C)[C@H](C)CC[C@]3(CCC(=O)[C@H]32)[C@@H](C)[C@@H]1O` [VALNEMULIN], for which the minimal inhibitory concentration (MIC) in assay [1] worked out at 32 µg/mL (≈ 56.7 µM); in [2], 32 µg/mL (≈ 56.7 µM); in assay [3] it was 64 µg/mL (≈ 113 µM); in [4], 128 µg/mL (≈ 227 µM); in assay [5] it was 64 µg/mL (≈ 113 µM); in assay [6], 32 µg/mL (≈ 56.7 µM). Besides, the MIC in assay [7] was determined as 32 µg/mL (≈ 56.7 µM); in assay [8] it was 32 µg/mL (≈ 56.7 µM); in [9], 32 µg/mL (≈ 56.7 µM); in assay [10] it was 32 µg/mL (≈ 56.7 µM); in assay [11], 32 µg/mL (≈ 56.7 µM); in [12], 64 µg/mL (≈ 113 µM). Also, the minimum inhibitory concentration (MIC) in assay [13] amounted to 128 µg/mL (≈ 227 µM); in [14], 128 µg/mL (≈ 227 µM); in [15] it was 128 µg/mL (≈ 227 µM); in [16], 64 µg/mL (≈ 113 µM); in [17], 64 µg/mL (≈ 113 µM); in assay [18], 64 µg/mL (≈ 113 µM). Besides, the minimal inhibitory concentration (MIC) in assay [19] and in assay [20] was 128 µg/mL (≈ 227 µM) throughout.

Source of the values: ChEMBL document CHEMBL1687780, “Mutations in 23S rRNA at the peptidyl transferase center and their relationship to linezolid binding and cross-resistance” (2010).
